# Assay outcomes as filed in PubChem BioAssay.
# Most compounds without a hit are left out; they make up all but 2.9% or so of the library.
# TRPC4 agonist: activators of mouse TRPC4 channel, primary screen, Fluo4 calcium, HEK293 TRPC4beta/mu-opioid cells; B-score at 10 µM; Fluo4 calcium fluorescence; hits give high values; hit rate 0.49% among 310,000; Short transient receptor potential channel 4 (Mus musculus), Q9QUQ5; AID 2237, 2010;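 active = B-score above 5 SD of library B-scores, and initial fluorescence ratio not above library mean plus 5 SD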;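 also: positive B-score marks a calcium rise read as TRPC4 activation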
#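 system = HEK293 cells stably co-expressing mouse TRPC4beta and mu-opioid receptor | schedule = Fluo4 dye loading 45 min at room temperature, 110 s recording | measure = B-scored integrated calcium fluorescence ratio | signal = Fluo4 calcium-sensitive dye fluorescence, kinetic, 1 Hz baseline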
# TRPC4 inh: inhibitors of mouse TRPC4 channel, primary screen, Fluo4 calcium, HEK293 TRPC4beta/mu-opioid cells; B-score at 10 µM; DAMGO-evoked Fluo4 calcium flux; hits give low values; Short transient receptor potential channel 4 (Mus musculus), Q9QUQ5; hit rate 0.39% among 300,000;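 active = B-score over 3 SD under the library average, no early fluorescence shift, positive overall ratio signal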
#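 test system = HEK293 cells with stable TRPC4beta plus mu-opioid receptor expression | detection = Fluo4 Ca2+ flux fluorescence | read-out = integrated fluorescence ratio relative to baseline, converted to per-well B score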
# TRPC6 inhibitor: mouse TRPC6 channel inhibitors, primary screen, cell-based, HEK293, membrane potential dye. Short transient receptor potential channel 6 (Mus musculus), Q61143. ACh-evoked depolarization; hits give low values. B-score at 10 µM. hit rate 1.1% among 310,000. AID 2553, 2010;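 active = B-score under library mean minus 3 SD, initial fluorescence not abnormally high, positive integrated signal ratio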;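 also: B-score derived from integrated fluorescence ratio over the kinetic read; more negative B-score means stronger inhibition of depolarization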
# TRPC6 activator: mouse TRPC6 channel activators, primary screen, cell-based, HEK293, membrane potential dye. AID 2550, 2010. HEK293-TRPC6 membrane potential dye fluorescence; hits give high values. hit rate 0.13% among 310,000. B-score at 10 µM. Short transient receptor potential channel 6 (Mus musculus), Q61143;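 active = B-score of the integrated fluorescence ratio above library mean plus 3 SD, and starting fluorescence ratio within library mean plus 5 SD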;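 also: higher score means more depolarization so channel activation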
# TRPC4 potent: positive allosteric modulators of TRPC4, primary screen, cell-based, mouse TRPC4beta, HEK293 mu-opioid, Fluo-4 calcium. B-score at 10 µM. Short transient receptor potential channel 4 (Mus musculus), Q9QUQ5. DAMGO EC20, Fluo-4 Ca2+ flux; hits give high values. AID 2227, 2009. hit rate 0.42% among 310,000;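 active = B-score of calcium response area above 5 SD of library B-scores, with initial fluorescence ratio within 5 SD of library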;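 also: B-score of integrated fluorescence ratio over time as area under calcium response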
# Kir21 block: inhibitors of mouse Kir2.1 inward-rectifier potassium channel | HEK293-Kir2.1, FluxOR thallium flux fluorescence; hits give low values | B-score at 10 µM | hit rate 0.85% among 310,000;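 active = fluorescence ratio B-score at or below minus 3 SD of library scores, with starting-brightness B-score within 2 SD, cut at about -4.2 in these data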;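 also: channel flux triggered by added potassium and thallium sulfate stimulus; B-score of peak minus minimum fluorescence over baseline after thallium stimulus; more negative B-score means stronger Kir2.1 block with less thallium influx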
# Target sequence (P35561 whole entry, looked up): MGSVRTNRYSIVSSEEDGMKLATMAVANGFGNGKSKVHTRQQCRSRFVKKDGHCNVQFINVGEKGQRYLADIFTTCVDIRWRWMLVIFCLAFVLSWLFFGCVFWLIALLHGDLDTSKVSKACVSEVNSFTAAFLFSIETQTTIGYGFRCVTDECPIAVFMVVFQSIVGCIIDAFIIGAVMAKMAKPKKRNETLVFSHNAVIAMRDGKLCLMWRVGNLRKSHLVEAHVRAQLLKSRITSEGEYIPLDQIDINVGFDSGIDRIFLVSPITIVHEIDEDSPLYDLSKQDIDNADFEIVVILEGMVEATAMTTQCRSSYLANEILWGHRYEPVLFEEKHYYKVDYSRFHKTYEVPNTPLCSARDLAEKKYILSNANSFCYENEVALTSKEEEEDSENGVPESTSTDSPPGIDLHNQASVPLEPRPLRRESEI
# TRPC4 spec 2: mouse TRPC4 off-target activity of TRPC6 inhibitors, second screen; hit rate 42% among 920; AID 2776; shares compounds with TRPC6 inhibitor; HEK293 TRPC4/MOR, membrane potential dye fluorescence; channel activated by saturating DAMGO dose; inhibition, % at 10 µM;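 active = compounds whose fluorescence signal differed from control wells by over 3 SD, either direction, in both duplicate plates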
# TRPC4 spec: mouse TRPC4 modulation by TRPC6 hits, confirmation, selectivity assay for TRPC6 inhibitor project, cell-based, HEK293 TRPC4/mu-opioid, membrane potential dye; membrane potential fluorescence; shares compounds with TRPC6 inhibitor; activity change, negative = inhibition, % at 10 µM; hit rate 61% among 920;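 active = rise or fall in signal beyond 3 SD of buffer-only wells in both replicate plates, either sign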;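 also: integrated kinetic ratio of fluorescence range over baseline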
# HEK293 MPD ctr 2-1: nonspecific membrane potential effects, parental HEK293, confirmation, counter-screen for TRPC6 inhibitor project, cell-based, second counter screen; shares compounds with TRPC6 inhibitor; parental HEK293 membrane potential dye fluorescence; maximal acetylcholine challenge after compound addition; signal change vs control, % at 10 µM; hit rate 31% among 920;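 active = membrane potential signal moving either way by over 3 SD of the maximum-effect control, in both duplicate plates, meaning non-specific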
# HEK293 MPD ctr-1: membrane potential modulation in parental HEK293, confirmation, counter-screen for TRPC6 inhibitor project, cell-based; membrane potential signal change, % at 10 µM; hit rate 60% among 920; AID 2780, 2010; parental HEK293 membrane potential dye fluorescence; shares compounds with TRPC6 inhibitor;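 active = membrane potential signal shifting up or down by more than 3 SD of buffer-only wells, on both duplicate plates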
# HEK293 MPD ctr-2: parental HEK293 membrane potential modulation, confirmation, counter-screen for TRPC6 modulator project, cell-based | shares compounds with TRPC6 inhibitor | membrane potential dye fluorescence | membrane potential signal change, % at 10 µM | hit rate 51% among 2,400;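 active = membrane potential signal moves up or down beyond 5 SD from buffer-only wells, on both duplicate plates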
# HEK293 MPD ctr 2-2: second counter-screen for TRPC6 modulators: effect in parental HEK293 cells | membrane potential dye fluorescence; after compound, maximal acetylcholine stimulation | inhibition, % at 10 µM | shares compounds with TRPC6 inhibitor | hit rate 14% among 2,400 | AID 488926;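 active = membrane potential signal drops by more than 5 SD from the mean control signal, in both duplicate plates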;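 also: plate controls were acetylcholine ECmax control wells for no effect and buffer only wells for full effect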
# TRPC4 ctr mod: TRPC4 modulation by TRPC6 hit compounds, confirmation, selectivity assay for TRPC6 modulator project, cell-based, HEK293 TRPC4/mu-opioid, membrane potential dye, mouse. membrane potential fluorescence. shares compounds with TRPC6 inhibitor. hit rate 69% among 2,400. percent change from control (negative = decrease, positive = increase), % at 10 µM;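 active = membrane potential signal moved up or down beyond 5 SD of buffer control wells, in both duplicate plates, actives on both sides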;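 also: plate controls were assay buffer wells for no effect and DAMGO maximal-effect wells for full effect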
# TRPC4 ctr inh 2: mouse TRPC4 off-target activity of TRPC6 modulators, second screen; HEK293 TRPC4/mu-opioid, membrane potential dye fluorescence; stimulated with maximal-effect DAMGO; AID 488928; hit rate 55% among 2,400; inhibition, % at 10 µM; shares compounds with TRPC6 inhibitor;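 active = drop in membrane potential signal beyond 5 SD of the control wells in both duplicate plates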;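 also: TRPC4 counter screen for TRPC6 hits run under conditions tuned for TRPC6 not TRPC4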
# TRPC6 inh conf: mouse TRPC6 channel inhibitors, confirmation, HEK293 cells, membrane potential dye, duplicate; shares compounds with TRPC6 inhibitor; ACh-evoked depolarization; inhibition, % at 10 µM; hit rate 43% among 3,300;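 active = fluorescence ratio falls more than 5 SD below the full-stimulation control mean, in both duplicate runs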;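 also: integrated fluorescence ratio of peak minus minimum over baseline after agonist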
# TRPC6 act conf: mouse TRPC6 channel activators, confirmation, HEK293 cells, membrane potential dye, duplicate | shares compounds with TRPC6 inhibitor | HEK293-TRPC6 membrane potential dye fluorescence, FDSS | activation, % at 10 µM | hit rate 11% among 2,800;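 active = ratio signal rise beyond 5 SD above unstimulated control wells' mean, seen in both duplicate runs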;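 also: plate controls were buffer EC0 wells for no effect and acetylcholine ECmax response for full effect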
# * hit, by the source's call; i = inactive; . = no result given.
SMILES,TRPC4 agonist,TRPC4 inh,TRPC6 inhibitor,TRPC6 activator,TRPC4 potent,Kir21 block,HEK293 MPD ctr-2,HEK293 MPD ctr 2-2,TRPC4 ctr mod,TRPC4 ctr inh 2,TRPC6 inh conf,TRPC6 act conf,others
CN(C)C/C(Cl)=C(\Cl)c1ccccc1,i,i,i,i,i,-0.2,.,.,.,.,.,.,
CCc1nnc(NC(=O)CSC(=S)N2CCOCC2)s1,i,i,-6.91*,i,i,-0.29,i,i,i,i,i,i,
CCN(CC)C(=O)CSc1nc(C)cc(-c2cccs2)c1C#N,i,i,i,i,i,2.01,.,.,.,.,.,.,
CCCCCCn1cc(C(=O)OCC)c(=O)c2cc(F)c(F)cc21,i,-6*,-5.07*,i,i,-0.2,i,i,i,45.5%*,i,i,
CCOC(=O)c1oc2ccccc2c1NC(=O)CN1CCN(C)CC1,i,i,i,i,i,-0.57,.,.,.,.,.,.,
CCOc1ccc(S(=O)(=O)N2CCCCC2)cc1NC(=O)C1CSC2(C)CCC(=O)N12 (centres undefined),i,i,-8.33*,12.3*,i,-0.32,152.0%*,i,33.0%*,i,67.5%*,106.0%*,
O=[N+]([O-])c1cccc(OCCCN2CCC(Cc3ccccc3)CC2)c1,i,i,-7.11*,i,i,-1.57,.,.,.,.,88.4%*,i,TRPC4 spec 2=15.5%*;TRPC4 spec=-11.7%*;HEK293 MPD ctr 2-1=i;HEK293 MPD ctr-1=-223.5%*
Cc1ccc(Cn2c(=N)n(CC(O)COc3ccccc3)c3ccccc32)cc1 (centres undefined),72*,i,-5.86*,i,i,-8.54*,i,i,67.5%*,115.0%*,46.0%*,.,
O=C(CCc1ccccc1)Nc1cccc([N+](=O)[O-])c1,i,i,i,i,i,1.9,.,.,.,.,.,.,
C=CCn1c(=N)n(CC(=O)c2ccc(Br)s2)c2ccccc21,i,i,-8.03*,i,i,0.48,.,.,.,.,64.5%*,i,TRPC4 spec 2=13.0%*;TRPC4 spec=16.9%*;HEK293 MPD ctr 2-1=i;HEK293 MPD ctr-1=i
CCOc1ccc(/C=C2\SC(=S)N(C(C(=O)O)c3ccccc3)C2=O)cc1OC (centres undefined),i,i,i,i,i,-0.04,.,.,.,.,.,.,
CCOC(=O)C1=C(O)c2ccccc2C(=O)/C1=C\c1ccc(CC)cc1,i,i,i,14.8*,i,-2.95,551.5%*,i,129.5%*,i,i,182.0%*,
OC(C#CCN1CCCCCC1)(c1ccccc1)c1cccnc1 (centres undefined),i,i,-7.28*,i,i,-0.67,.,.,.,.,63.4%*,.,TRPC4 spec 2=i;TRPC4 spec=3.4%*;HEK293 MPD ctr 2-1=8.5%*;HEK293 MPD ctr-1=4.8%*
COc1ccc(CCn2c(N3CCN(Cc4ccccc4)CC3)nc3c2c(=O)[nH]c(=O)n3C)cc1,i,i,i,i,i,0.67,.,.,.,.,.,.,
O=C(Nc1ccc2oc(=O)ccc2c1)c1cccnc1,i,i,-6.27*,i,i,0.61,-179.5%*,i,-31.0%*,i,i,i,
COc1ccc(CC(=O)OCC(=O)N2CCCc3ccccc32)cc1,i,i,i,i,i,-1.5,.,.,.,.,.,.,
CCOc1ccc(N(CC(=O)Nc2cc(C)cc(C)c2)S(C)(=O)=O)cc1,i,i,i,i,i,-0.03,.,.,.,.,.,.,
Cn1c(=O)cc2c3c(c(N4CCCCC4)ccc31)C(=O)c1ccccc1-2,i,i,-5.07*,i,i,-1.02,-181.5%*,i,-42.0%*,54.0%*,39.0%*,i,
CCn1ncc(/C=N\NC(=O)c2ccc3c(c2)c(C)c(C)n3Cc2ccccc2)c1C,i,i,i,i,i,-1.64,.,.,.,.,.,.,
Cc1nnc(C)n1/N=C/c1c(O)ccc2ccccc12,i,i,i,i,i,-1.56,.,.,.,.,.,.,
Cc1nnc2ccc(-c3cccc(NC(=O)c4ccc(Cl)nc4)c3)nn12,i,i,-5.82*,i,i,0.25,i,i,-16.5%*,37.0%*,48.0%*,i,
CC1CCN(CCOc2ccc(C(=O)c3ccccc3)cc2)CC1,i,i,i,i,i,-3.47,.,.,.,.,.,.,
